Reference: ChEMBL document CHEMBL4251593, “Nontoxic combretafuranone analogues with high in vitro antibacterial activity” (Eur J Med Chem, 2018)
≈ marks a conversion by molar mass, not a printed value. Calls of active or inactive are those of the source. No cut-off for these calls is given here.

Columns and labels:
[1] = test system: Klebsiella pneumoniae; experiment: Antibacterial activity against Klebsiella pneumoniae HK11750/08 clinical isolate after 48 hrs by microdilution assay; type: functional; settings: HK11750/08, 48 h
[2] = test system: Clavispora lusitaniae; experiment: Antifungal activity against Candida lusitaniae 2446/I clinical isolate up to 1 mM after 24 to 48 hrs by microdilution assay; type: functional, organism-based
Method in brief: (§1)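 Fungal microdilution following modified CLSI M27-A3/M38-A2, in RPMI 1640 with L-glutamine and 0.165 M MOPS at pH 7.0, with DMSO no more than 2% final. Compounds were 2-fold serially diluted from 2000 to 0.488 µmol/l. The inoculum was 5×10^3 cfu/ml. Incubation was at 35 °C, read visually at 24/48 h (T. mentagrophytes at 72/120 h). MIC was IC80 for yeasts and IC50 for filamentous fungi, determined twice in duplicate.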

[3] = test system: Staphylococcus epidermidis; experiment: Antibacterial activity against Staphylococcus epidermidis HK6966/08 clinical isolate after 24 hrs by microdilution assay; type: functional; settings: HK6966/08, 24 h
[4] = test system: Candida albicans; experiment: Antifungal activity against Candida albicans ATCC 90028 up to 1 mM after 24 to 48 hrs by microdilution assay; type: functional, organism-based; method in brief: as §1
[5] = test system: Staphylococcus aureus; experiment: Antibacterial activity against Staphylococcus aureus ATCC 6538 after 24 hrs by microdilution assay; type: functional; settings: ATCC 6538, 24 h
[6] = test system: Trichosporon asahii; experiment: Antifungal activity against Trichosporon asahii 1188 clinical isolate up to 1 mM after 24 to 48 hrs by microdilution assay; type: functional, organism-based; method in brief: as §1
[7] = test system: Aspergillus fumigatus; experiment: Antifungal activity against Aspergillus fumigatus 231 up to 1 mM after 24 to 48 hrs by microdilution assay; type: functional, organism-based; method in brief: as §1
[8] = test system: Candida tropicalis; experiment: Antifungal activity against Candida tropicalis 156 clinical isolate up to 1 mM after 24 to 48 hrs by microdilution assay; type: functional, organism-based; method in brief: as §1
[9] = test system: Pichia kudriavzevii; experiment: Antifungal activity against Candida krusei ATCC 6258 up to 1 mM after 24 to 48 hrs by microdilution assay; type: functional, organism-based; method in brief: as §1
[10] = test system: Lichtheimia corymbifera; experiment: Antifungal activity against Absidia corymbifera 272 up to 1 mM after 24 to 48 hrs by microdilution assay; type: functional, organism-based; method in brief: as §1
[11] = test system: K562; experiment: Cytotoxicity against human K562 cells assessed as reduction in cell viability after 48 hrs by ATPlite-based luminescent assay; settings: K562, 48 h
Method in brief: (§2)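 Cells were grown […] with 10% FBS, glutamax, NEAA and pen/strep at 37 °C, 5% CO2. Media were DMEM for RPE-1, HepG2 and BJ (BJ plus 10 ng/ml bFGF), F-12K for PC3, and IMDM for K562/HL-60. Cells were seeded at 500 per well and dosed from DMSO at 12 concentrations, 40 µM to 1 nM, in triplicate. After 48 h, intracellular ATP was read by luminescence. ED50 was obtained by variable-slope nonlinear regression.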

[12] = test system: Enterococcus sp.; experiment: Antibacterial activity against Enterococcus sp. HK14365/08 clinical isolate after 48 hrs by microdilution assay; type: functional; settings: HK14365/08, 48 h
[13] = test system: Pseudomonas aeruginosa; experiment: Antibacterial activity against Pseudomonas aeruginosa ATCC 9027 after 24 hrs by microdilution assay; type: functional; settings: ATCC 9027, 24 h
Method in brief: (§3)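 Broth microdilution in Mueller-Hinton medium buffered to pH 7.4 (±0.2), with DMSO as diluent at no more than 2% final. Compounds were tested as 2-fold serial dilutions from 2000 to 0.488 µmol/l. The inoculum was 0.5 McFarland (1.5×10^8 cfu/ml). Plates were held at 37 °C and read visually at 24 and 48 h. MIC was taken as 95% growth inhibition versus control, determined twice in duplicate.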

[14] = test system: Nakaseomyces glabratus; experiment: Antifungal activity against Candida glabrata 20/I clinical isolate up to 1 mM after 24 to 48 hrs by microdilution assay; type: functional, organism-based; method in brief: as §1
[15] = test system: Pichia kudriavzevii; experiment: Antifungal activity against Candida krusei E28 clinical isolate up to 1 mM after 24 to 48 hrs by microdilution assay; type: functional, organism-based; method in brief: as §1
[16] = test system: PC-3; experiment: Induction of apoptosis in human PC3 cells assessed as caspase 3/7 activity after 24 hrs by caspase-glo luminescent assay; type: cell-based; settings: PC-3, 24 h
Method in brief: (§4)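 Cells were seeded at 500 per well in their growth media and exposed to 12 concentrations from 40 µM to 1 nM, delivered from DMSO, in triplicate. After 24 h, caspase-3/7 activity was read by Caspase-Glo luminescence. Data were normalized and ED50 was fitted by variable-slope nonlinear regression.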

[17] = test system: Staphylococcus epidermidis; experiment: Antibacterial activity against Staphylococcus epidermidis HK6966/08 clinical isolate after 48 hrs by microdilution assay; type: functional; settings: HK6966/08, 48 h
[18] = test system: BJ; experiment: Cytotoxicity against human BJ cells assessed as reduction in cell viability after 48 hrs by ATPlite-based luminescent assay; method in brief: as §2
[19] = test system: Klebsiella pneumoniae; experiment: Antibacterial activity against Klebsiella pneumoniae HK14368/08 clinical isolate after 24 hrs by microdilution assay; type: functional; settings: HK14368/08, 24 h
[20] = test system: Staphylococcus aureus; experiment: Antibacterial activity against methicillin-resistant Staphylococcus aureus HK5996/08 clinical isolate after 48 hrs by microdilution assay; type: functional; settings: HK5996/08, 48 h
[21] = test system: Escherichia coli; experiment: Antibacterial activity against Escherichia coli ATCC 8739 after 48 hrs by microdilution assay; type: functional; settings: ATCC 8739, 48 h; method in brief: as §3
[22] = test system: K562; experiment: Induction of apoptosis in human K562 cells assessed as caspase 3/7 activity after 24 hrs by caspase-glo luminescent assay; type: cell-based; settings: K562, 24 h; method in brief: as §4
[23] = test system: Escherichia coli; experiment: Antibacterial activity against Escherichia coli ATCC 8739 after 24 hrs by microdilution assay; type: functional; settings: ATCC 8739, 24 h; method in brief: as §3
[24] = test system: Candida albicans; experiment: Antifungal activity against Candida albicans ATCC 44859 up to 1 mM after 24 to 48 hrs by microdilution assay; type: functional, organism-based; method in brief: as §1
[25] = test system: MCF7; experiment: Cytotoxicity against human MCF7 cells assessed as reduction in cell viability after 48 hrs by ATPlite-based luminescent assay; settings: MCF7, 48 h
[26] = test system: PC-3; experiment: Cytotoxicity against human PC3 cells assessed as reduction in cell viability after 48 hrs by ATPlite-based luminescent assay; settings: PC-3, 48 h; method in brief: as §2
[27] = test system: Staphylococcus aureus; experiment: Antibacterial activity against Staphylococcus aureus ATCC 6538 after 48 hrs by microdilution assay; type: functional; settings: ATCC 6538, 48 h
[28] = test system: Klebsiella pneumoniae; experiment: Antibacterial activity against Klebsiella pneumoniae HK11750/08 clinical isolate after 24 hrs by microdilution assay; type: functional; settings: HK11750/08, 24 h
[29] = test system: TERT-RPE1; experiment: Induction of apoptosis in human RPE1 cells assessed as caspase 3/7 activity after 24 hrs by caspase-glo luminescent assay; type: cell-based; settings: RPE-1, 24 h; method in brief: as §4
[30] = test system: HL-60; experiment: Induction of apoptosis in human HL60 cells assessed as caspase 3/7 activity after 24 hrs by caspase-glo luminescent assay; type: cell-based; settings: HL-60, 24 h; method in brief: as §4
[31] = test system: HL-60; experiment: Cytotoxicity against human HL60 cells assessed as reduction in cell viability after 48 hrs by ATPlite-based luminescent assay; settings: HL-60, 48 h; method in brief: as §2
[32] = test system: Klebsiella pneumoniae; experiment: Antibacterial activity against Klebsiella pneumoniae HK14368/08 clinical isolate after 48 hrs by microdilution assay; type: functional; settings: HK14368/08, 48 h
[33] = test system: TERT-RPE1; experiment: Cytotoxicity against human RPE1 cells assessed as reduction in cell viability after 48 hrs by ATPlite-based luminescent assay; settings: RPE-1, 48 h; method in brief: as §2
[34] = test system: Enterococcus sp.; experiment: Antibacterial activity against Enterococcus sp. HK14365/08 clinical isolate after 24 hrs by microdilution assay; type: functional; settings: HK14365/08, 24 h
[35] = test system: Candida parapsilosis; experiment: Antifungal activity against Candida parapsilosis ATCC 22019 up to 1 mM after 24 to 48 hrs by microdilution assay; type: functional, organism-based; method in brief: as §1
[36] = test system: Pseudomonas aeruginosa; experiment: Antibacterial activity against Pseudomonas aeruginosa ATCC 9027 after 48 hrs by microdilution assay; type: functional; settings: ATCC 9027, 48 h; method in brief: as §3
[37] = test system: Trichophyton mentagrophytes; experiment: Antifungal activity against Trichophyton mentagrophytes 445 up to 1 mM after 72 to 120 hrs by microdilution assay; type: functional, organism-based; method in brief: as §1
[38] = test system: HepG2; experiment: Cytotoxicity against human HepG2 cells assessed as reduction in cell viability after 48 hrs by ATPlite-based luminescent assay; settings: HepG2, 48 h; method in brief: as §2
[39] = test system: Staphylococcus aureus; experiment: Antibacterial activity against methicillin-resistant Staphylococcus aureus HK5996/08 clinical isolate after 24 hrs by microdilution assay; type: functional; settings: HK5996/08, 24 h
[40] = test system: HepG2; experiment: Induction of apoptosis in human HepG2 cells assessed as caspase 3/7 activity after 24 hrs by caspase-glo luminescent assay; type: cell-based; settings: HepG2, 24 h; method in brief: as §4

| SMILES | MIC95 [1] [µM] | Activity [2] | MIC95 [3] [µM] | Activity [4] | MIC95 [5] [µM] | Activity [6] | Activity [7] | Activity [8] | Activity [9] | Activity [10] | IC50 [11] [µM] | MIC95 [12] [µM] | MIC95 [13] [µM] | Activity [14] | Activity [15] | IC50 [16] [µM] | MIC95 [17] [µM] | IC50 [18] [µM] | MIC95 [19] [µM] | MIC95 [20] [µM] | also measured |
| --- | --- | --- | --- | --- | --- | --- | --- | --- | --- | --- | --- | --- | --- | --- | --- | --- | --- | --- | --- | --- | --- |
| O=C1OCC(c2ccccc2)=C1c1ccc(Br)cc1 | > 1000 | inactive | 31.2 (≈ 9.85 µg/mL) | inactive | 3.9 (≈ 1.23 µg/mL) | inactive | inactive | inactive | inactive | inactive | > 40 | > 1000 | > 1000 | inactive | inactive | > 40 | 62.5 (≈ 19.7 µg/mL) | > 40 | > 1000 | 62.5 (≈ 19.7 µg/mL) | MIC95 [21]: > 1000 µM; IC50 [22]: > 40 µM; MIC95 [23]: > 1000 µM; Activity [24]: inactive; IC50 [25]: > 40 µM; IC50 [26]: > 40 µM; MIC95 [27]: 15.6 µM (≈ 4.92 µg/mL); MIC95 [28]: > 1000 µM; IC50 [29]: > 40 µM; IC50 [30]: > 40 µM; IC50 [31]: > 40 µM; MIC95 [32]: > 1000 µM; IC50 [33]: > 40 µM; MIC95 [34]: > 1000 µM; Activity [35]: inactive; MIC95 [36]: > 1000 µM; Activity [37]: inactive; IC50 [38]: > 40 µM; MIC95 [39]: 31.2 µM (≈ 9.85 µg/mL); IC50 [40]: > 40 µM |
| Cc1ccc(C2=C(c3ccc(Br)cc3)C(=O)OC2(CO)CO)cc1 | > 500 | inactive | 62.5 (≈ 24.3 µg/mL) | inactive | 0.98 (≈ 0.381 µg/mL) | inactive | inactive | inactive | inactive | inactive | > 40 | > 500 | > 500 | inactive | inactive | > 40 | 500 (≈ 195 µg/mL) | > 40 | > 500 | 500 (≈ 195 µg/mL) | MIC95 [21]: > 500 µM; IC50 [22]: > 40 µM; MIC95 [23]: > 500 µM; Activity [24]: inactive; IC50 [25]: > 40 µM; IC50 [26]: > 40 µM; MIC95 [27]: 3.9 µM (≈ 1.52 µg/mL); MIC95 [28]: > 500 µM; IC50 [29]: > 40 µM; IC50 [30]: > 40 µM; IC50 [31]: > 40 µM; MIC95 [32]: > 500 µM; IC50 [33]: > 40 µM; MIC95 [34]: 500 µM (≈ 195 µg/mL); Activity [35]: inactive; MIC95 [36]: > 500 µM; Activity [37]: inactive; IC50 [38]: > 40 µM; MIC95 [39]: 250 µM (≈ 97.3 µg/mL); IC50 [40]: > 40 µM |
